Measured values published in ChEMBL document CHEMBL1159330, “New diarylheptanoids and diarylheptanoid glucosides from the rhizomes of Tacca chantrieri and their cytotoxic activity” (J Nat Prod, 2002).
In brackets after ≈: the same amount, converted by molar mass.

Tests used:
[1] = tested on: HL-60; test: Cytotoxicity against human HL60 cells after 72 hrs by MTT assay; type: functional, cell-based; conditions: HL-60, 72 h
Procedure, shortened: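 HL-60 cells kept in RPMI 1640 with 10% heat-inactivated FBS, penicillin and streptomycin, 5% CO₂, 37 °C. Seeded at 4 × 10⁴ cells/mL, 196 µL per well, pre-incubated 24 h. Sample added in EtOH-H₂O (1:1) to final 0.1-10 µg/mL, solvent-only controls. Exposure 72 h. Triplicate. IC₅₀ = 50% drop in viable cells.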

[2] = Cytotoxicity against HGF by MTT assay; type: cell-based; conditions: Homo sapiens
Procedure, shortened: (§1)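 HSC-2 grown in DMEM with 10% heat-inactivated FBS. HGF taken from a healthy person's gingival biopsy, explant-cultured, used at passages 5-7. Cells trypsinized, seeded at 6 × 10³ per well, grown 24 h. Washed with PBS, then compound for 24 h. Washed, 0.2 mg/mL MTT in DMEM/10% FBS for 4 h. Lysed in DMSO, A540 measured.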

[3] = tested on: HSC-2; test: Cytotoxicity against human HSC2 cells by MTT assay; type: functional, cell-based; procedure, shortened: as §1

Structure (SMILES) | IC50 [1] [µg/mL] | IC50 [2] [µg/mL] | IC50 [3] [µg/mL]
COc1cc(CC[C@@H](O)C[C@H](O)CCc2ccc(O)cc2)ccc1O | > 10 |  | 
COc1cc(CC[C@@H](O)C[C@@H](CCc2ccc(O)c(OC)c2)O[C@@H]2O[C@H](CO)[C@@H](O)[C@H](O)[C@H]2O)ccc1O | > 10 | > 250 | 198 (≈ 368 µM)
Oc1ccc(CC[C@@H](O)C[C@H](O)CCc2ccc(O)c(O)c2)cc1 | 2.1 (≈ 6.32 µM) | 162 (≈ 487 µM) | 54 (≈ 162 µM)
Oc1ccc(CC[C@@H](O)C[C@H](O)CCc2ccc(O)c(O)c2)cc1O | 1.8 (≈ 5.17 µM) | > 250 | 54 (≈ 155 µM)
COc1cc(CC[C@H](C[C@H](O)CCc2ccc(O)c(O)c2)O[C@@H]2O[C@H](CO)[C@@H](O)[C@H](O)[C@H]2O)ccc1O | 4.5 (≈ 8.58 µM) | > 250 | 209 (≈ 398 µM)
OC[C@H]1O[C@@H](O[C@H](CCc2ccc(O)c(O)c2)C[C@H](O)CCc2ccc(O)cc2)[C@H](O)[C@@H](O)[C@@H]1O | 6.2 (≈ 12.5 µM) | 220 (≈ 445 µM) | 158 (≈ 319 µM)
COc1cc(CC[C@H](C[C@H](O)CCc2ccc(O)cc2)O[C@@H]2O[C@H](CO)[C@@H](O)[C@H](O)[C@H]2O)ccc1O | > 10 | > 250 | 160 (≈ 315 µM)
OC[C@H]1O[C@@H](O[C@H](CCc2ccc(O)c(O)c2)C[C@H](O)CCc2ccc(O)c(O)c2)[C@H](O)[C@@H](O)[C@@H]1O | 3 (≈ 5.88 µM) | 189 (≈ 370 µM) | 92 (≈ 180 µM)
COc1ccc(CC[C@@H](O)C[C@H](O)CCc2ccc(OC)c(OC)c2)cc1 | 5.5 (≈ 14.7 µM) | 176 (≈ 470 µM) | 3.9 (≈ 10.4 µM)
COc1cc(CC[C@@H](O)C[C@H](O)CCc2ccc(O)c(O)c2)ccc1O | 4.1 (≈ 11.3 µM) |  | 
COc1ccc(CC[C@@H](O)C[C@H](O)CCc2ccc(OC)cc2)cc1 | 6.4 (≈ 18.6 µM) | 173 (≈ 502 µM) | 23 (≈ 66.8 µM)
COc1cc([C@@H]2c3cc4c(cc3[C@@H](O[C@@H]3O[C@@H]5CO[C@@H](C)O[C@H]5[C@H](O)[C@H]3O)[C@H]3COC(=O)[C@H]23)OCO4)cc(OC)c1O [ETOPOSIDE] | 0.2 (≈ 0.34 µM) | > 200 | 
COc1cc(CC[C@@H](O)C[C@H](O)CCc2ccc(O)c(OC)c2)ccc1O | > 10 |  | 
COc1ccc(CC[C@@H](O)C[C@H](O)CCc2ccc(OC)c(OC)c2)cc1OC | 4.9 (≈ 12.1 µM) | 174 (≈ 430 µM) | 6.6 (≈ 16.3 µM)
OC[C@H]1O[C@@H](O[C@H](CCc2ccc(O)cc2)C[C@H](O)CCc2ccc(O)cc2)[C@H](O)[C@@H](O)[C@@H]1O | > 10 | 213 (≈ 445 µM) | 157 (≈ 328 µM)
OC[C@H]1O[C@@H](O[C@H](CCc2ccc(O)cc2)C[C@H](O)CCc2ccc(O)c(O)c2)[C@H](O)[C@@H](O)[C@@H]1O | 5.5 (≈ 11.1 µM) | > 250 | 155 (≈ 313 µM)
Oc1ccc(CC[C@@H](O)C[C@H](O)CCc2ccc(O)cc2)cc1 [(+)-HANNOKINOL] | > 10 | 177 (≈ 559 µM) | 231 (≈ 730 µM)
